Laboratory results published in publication PMC4423566 (Nature communications, 2015).
Blank lines part the entries; values can stand above or below the compound they belong to. Square brackets hold non-standard residues; d marks the D form. Peptide text beside a SMILES is read from it. * marks the point of attachment. X1 = CC(=O)N[C@@H]1[C@@H](O[C@@H]2O[C@H](CO)[C@H](O)[C@H](O)[C@H]2O)[C@@H](O)[C@@H](CO[C@@H]2O[C@H](CO)[C@@H](O[C@@H]3O[C@H](CO)[C@H](O)[C@H](O[C@]4(C(=O)O)C[C@H](O)[C@@H](NC(C)=O)[C@H]([C@H](O)[C@H](O)CO)O4)[C@H]3O)[C@H](O[C@@H]3O[C@@H](C)[C@@H](O)[C@@H](O)[C@@H]3O)[C@H]2NC(C)=O)O[C@@H]1*; Phe(4-CH2SO3H) = N[C@@H](Cc1ccc(CS(=O)(=O)O)cc1)C(=O)O; Mca = COc1ccc2c(CC(=O)*)cc(=O)oc2c1

Legend:
[1] = system: platelet-leukocyte aggregate formation; experiment: Platelet-leukocyte aggregates in human whole blood, dual-label flow cytometry; format: cell-based; details: 40 μM, PAR1-activating peptide
Procedure, shortened: (§1)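 Anticoagulated whole blood was treated with 40 μM test compound at room temperature. Stimulation used PAR1-activating peptide 40 μM (human) or PAR4-activating peptide 200 μM (mouse). Staining was anti-CD42a-PE/anti-CD45-APC (human) or anti-CD41-PE/anti-CD45-APC (mouse). CD45+ neutrophils and monocytes were gated by side scatter and scored as % platelet-positive. Saline and anti-CD62P (5 μg/mL) were controls. Samples were run in triplicate.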

[2] = system: leukocyte rolling and arrest on substrates coated with ICAM-1 and E-selectin; experiment: In vitro flow assay on ICAM-1/E-selectin substrate under shear; format: cell-based, human; details: concentrations as high as 30 μM
Procedure, shortened: (§2)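 Aminosilanized glass was coated with human ICAM-1-Fc plus P- or E-selectin-Fc (5 μg/mL, 1 h). Human blood cells from healthy donors were density-separated and suspended in HEPES-buffered salt solution. Cells were exposed 10 min to PBS or test compound (up to 30 μM), then perfused at 2 dynes/cm2. Video ran 2 min at 7.5 frames/s. Centroids were tracked over 10 s; < 1 μm/s counted as arrested; capture and rolling velocity scored.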

[3] = Temperature- and pH-dependent stability by RP-HPLC; format: physicochemical
L-Sel-Ig = experiment: Biacore binding assay, L-selectin
Procedure, shortened: (§3)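 Biotinylated test glycopeptide was captured on a streptavidin-coated sensor chip at low (< 5 RU) or high (60 RU) density. P-, L- or E-selectin-Ig was applied at 2.5–60 μg/mL. Kinetic parameters were fitted to a 1:1 binding model. Affinity relative to P-Sel-Ig was estimated by comparing binding at the two capture densities.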

[4] = system: platelet-leukocyte aggregate formation; experiment: Platelet-leukocyte aggregates in mouse whole blood, dual-label flow cytometry; format: cell-based; details: 40 μM, PAR4-activating peptide
Procedure, shortened: as §1

[5] = system: platelet-neutrophil binding and platelet aggregation in venules; experiment: TNF-α-induced venular inflammation, cremaster intravital microscopy; format: in vivo; details: 3 hr after TNF-α; GSnP-6 4 μmol/kg IV, antibody 75 μg/mouse IV
Procedure, shortened: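 Male C57BL/6 mice, 6–8 weeks old, received intrascrotal TNF-α (0.5 μg) 3 h before cremaster preparation. Just before imaging, test compound (4 μmol/kg), anti-CD62P or saline was given via jugular cannula. Labels were Dylight 649 anti-CD42b (platelets) and Alexa 488 anti-Gr-1 (neutrophils). Venules 30–45 μm (8–10/mouse, 5 mice) were imaged over 2 min. Platelet signal was taken as AUC normalized to vessel area, reported as median integrated fluorescence.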

human P-selectin = human P-selectin (Homo sapiens, UniProt P16109); experiment: Biacore binding assay, human P-selectin; details: from Kd 22 nM
[6] = system: human neutrophil and monocyte rolling and arrest on ICAM-1/P-selectin substrate; experiment: In vitro flow assay on ICAM-1/P-selectin substrate under shear; format: cell-based
Procedure, shortened: as §2

E-selectin Fc chimera = experiment: Flow cytometry, E-selectin Fc chimera binding to leukocytes; format: cell-based, human and mouse; details: GSnP-6 0 - 30 μM
Procedure, shortened: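 Cells were heparinized mouse blood (cardiac puncture), citrated human blood, or cultured U937. They were incubated with test compound (0–30 μM) and species-matched selectin Fc chimera (2 μg/mL), then PE anti-Fc (1:100). Read-out was flow-cytometric MFI, expressed as percent inhibition versus PBS control, in triplicate. KPL1 and 4RA10 anti-PSGL-1 antibodies served as specificity checks.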

P-selectin [7] = experiment: Microarray binding of glycopeptide mimics to selectin-Ig chimeras; set-up: species or system human and mouse; details: selectin-Ig chimeras 5-20 μg/mL, Alexa-488 anti-human IgG
mouse P-selectin = mouse P-selectin (Mus musculus, UniProt Q01102); experiment: Biacore binding assay, mouse P-selectin; details: printed as fold lower
[8] = target: human L-selectin Fc chimera (Homo sapiens, UniProt P14151); experiment: Flow cytometry, L-selectin Fc chimera binding to human U937; format: cell-based; details: read-out: IC50, inhibition of PSGL-1/L-selectin interactions; human leukocytes (human U937)
E-Sel-Ig = experiment: Biacore binding assay, E-selectin
Procedure, shortened: as §3

[9] = system: leukocyte rolling in cremaster venules; experiment: Intravital microscopy of mouse cremaster, leukocyte rolling; format: in vivo; details: 4 μmol/kg IV
Procedure, shortened: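 Mice under IP ketamine/xylazine/atropine were kept on a 37°C blanket. Test compound (4 μmol/kg in saline) or saline was given through a jugular cannula. The cremaster was superfused with bicarbonate-buffered saline (5% CO2 in N2). Venules 30–40 μm were viewed 15–25 min post-surgical stimulation, seven per mouse. Velocities of 5–10 rolling leukocytes per venule were tracked over 2 s; mean and median were taken.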

[10] = system: human platelet-monocyte aggregation; details: cited from earlier work
P-selectin [11] = details: P-selectin inhibitor; cited from earlier work
[12] = Biacore, compared with P-selectin
[13] = fold lower, densities < 5 RU vs 60 RU

stability at low pH ([3]; pH 5, T = 37°C): without observed degradation products
stability at high temperature ([3]; pH 7.5, T = 60°C): without observed degradation products
binding to L-selectin (in words) (L-Sel-Ig; [12]): lower affinity
affinity of L-Sel-Ig for immobilized GSnP-6 relative to P-Sel-Ig (L-Sel-Ig; [13]): ~ 25 fold
experimental interaction energy with P-selectin (human P-selectin): -10.5 kcal/mol
IC50 ([6]; read-out: IC50, inhibition of neutrophil capture in shear flow, human neutrophils, 2 dynes/cm^2): 5 µM
inhibition of E-selectin interactions (in words) (E-selectin Fc chimera): not observed
Kd to murine P-selectin relative to human P-selectin (mouse P-selectin): ~ 9 fold
IC50 [8]: ~30 µM
binding to E-selectin (in words) (E-Sel-Ig; [12]): lower affinity
affinity of E-Sel-Ig for immobilized GSnP-6 relative to P-Sel-Ig (E-Sel-Ig; [13]): ~ 25 fold
Compound: COc1ccc2c(CC(=O)NCCCC[C@H](N)C(=O)N[C@@H](CCC(=O)O)C(=O)N[C@@H](Cc3ccc(CS(=O)(=O)O)cc3)C(=O)N[C@@H](CCC(=O)O)C(=O)N[C@@H](Cc3ccc(CS(=O)(=O)O)cc3)C(=O)N[C@@H](CC(C)C)C(=O)N[C@@H](CC(=O)O)C(=O)N[C@@H](Cc3ccc(CS(=O)(=O)O)cc3)C(=O)N[C@@H](CC(=O)O)C(=O)N[C@@H](Cc3ccccc3)C(=O)N[C@@H](CC(C)C)C(=O)N3CCC[C@H]3C(=O)N[C@@H](CCC(=O)O)C(=O)N[C@H](C(=O)N[C@@H](CCC(=O)O)C(=O)N3CCC[C@H]3C(=O)N[C@@H](CC(C)C)C(=O)O)[C@@H](C)O[C@H]3O[C@H](CO[C@@H]4O[C@H](CO)[C@@H](O[C@@H]5O[C@H](CO)[C@H](O)[C@H](O[C@]6(C(=O)O)C[C@H](O)[C@@H](NC(C)=O)[C@H]([C@H](O)[C@H](O)CO)O6)[C@H]5O)[C@H](O[C@@H]5O[C@@H](C)[C@@H](O)[C@@H](O)[C@@H]5O)[C@H]4NC(C)=O)[C@H](O)[C@H](O[C@@H]4O[C@H](CO)[C@H](O)[C@H](O)[C@H]4O)[C@H]3NC(C)=O)cc(=O)oc2c1 [GSnP-6] (H-K(Mca)E[Phe(4-CH2SO3H)]E[Phe(4-CH2SO3H)]LD[Phe(4-CH2SO3H)]DFLPET(X1)EPL-OH; N-terminus and C-terminus assumed)
inhibition of platelet-monocyte aggregate formation [1]: 72%
inhibition of platelet-neutrophil aggregate formation [1]: 65%
leukocyte rolling and arrest on ICAM-1 and E-selectin (in words) [2]: did not perturb
inhibition of platelet-monocyte aggregate formation [4]: 47%
inhibition of platelet-neutrophil aggregate formation [4]: 42%
platelet accumulation, median integrated platelet fluorescence (in words) [5]: limited platelet signal
platelet aggregation and platelet-PMN binding (in words) [5]: significantly reduced
inhibition of rolling and arrest ([6]; 6 μM, human neutrophils and monocytes): 80%
microarray binding to P-selectin (in words) (P-selectin [7]): bound to P-selectin more strongly than to E- or L-selectin
increase in median rolling velocities vs saline [9]: 2 fold
mean leukocyte rolling velocity ([9]; 15-25 min after surgical stimulation): 74.9 ± 3.4 μm/s

Compound: O=C(O)c1c(O)c(Cc2ccc(Cl)cc2)nc2c3c(ccc12)CCCC3 [PSI-697]
inhibition of human platelet-monocyte aggregation (in words) [10]: only weakly inhibits
Kd (P-selectin [11]): ~200 µM
